An excerpt weighted towards active compounds, which were near 2.3% of everything screened.
STEP block – blocks human striatal-enriched tyrosine phosphatase | AID 588621 | inhibition, % at 20 µM | recombinant STEP, OMFP fluorogenic substrate, fluorescence | actives 0.25% (n = 360,000);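 active means inhibition at 20 µM, scaled per plate between control wells, above about 37%, limit read from the data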
Target sequence (P54829 whole entry, looked up): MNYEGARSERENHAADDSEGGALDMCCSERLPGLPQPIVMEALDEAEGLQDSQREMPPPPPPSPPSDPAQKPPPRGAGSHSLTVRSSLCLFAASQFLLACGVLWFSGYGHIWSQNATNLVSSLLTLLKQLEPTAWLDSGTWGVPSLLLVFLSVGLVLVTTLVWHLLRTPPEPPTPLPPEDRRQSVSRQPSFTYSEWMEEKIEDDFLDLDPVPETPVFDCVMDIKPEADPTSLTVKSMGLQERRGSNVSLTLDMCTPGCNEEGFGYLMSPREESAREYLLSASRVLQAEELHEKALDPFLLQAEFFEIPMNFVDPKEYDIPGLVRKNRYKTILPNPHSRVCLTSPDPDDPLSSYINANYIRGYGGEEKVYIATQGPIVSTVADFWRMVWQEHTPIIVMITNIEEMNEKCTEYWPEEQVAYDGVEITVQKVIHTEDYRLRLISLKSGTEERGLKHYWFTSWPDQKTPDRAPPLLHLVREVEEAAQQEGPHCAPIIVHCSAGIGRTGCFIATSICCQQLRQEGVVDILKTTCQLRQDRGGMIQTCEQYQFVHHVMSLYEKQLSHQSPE
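Material: STEP (striatal-enriched tyrosine phosphatase) enzyme, cell-free | Medium: 50 mM Bis-Tris pH 6.0 with 2.5 mM DTT and 0.005% Tween 20 | Read-out: Percent inhibition scaled to no-enzyme and uninhibited-enzyme controls, plate-pattern corrected | Signal: Fluorescence read at 480 nm ex / 540 nm em | Times: 20 min reaction, room temperature, in the dark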
LMPTP inh – LMPTP (human) inhibition. recombinant LMPTP-A, OMFP fluorogenic substrate, fluorescence intensity. P24666. inhibition, % at 20 µM. actives 0.22% (n = 360,000). AID 651560;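 active means compounds that cut the enzyme signal by at least half of the control window in the single-dose screen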
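test system = LMPTP-A | amount = 0.625 nM LMPTP-A final | reagent = fluorogenic phosphatase substrate OMFP at 400 µM final | incubation = 50 min at room temperature | benchmarks = no-enzyme low control, uninhibited high control | medium = Bis-Tris pH 6.0, DTT, detergent | signal = fluorescence intensity of OMFP turnover product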
Scp1 inh – blocks human Scp-1 phosphatase activity | Q9GZU7 | Recombinant Scp1, phosphopeptide, malachite green phosphate absorbance | inhibition, % at 20 µM | actives 0.88% (n = 340,000) | AID 493091;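 active means inhibition above about 50% at 20 µM, limit read from the data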
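Incubation: 45 min enzyme reaction at room temperature / System: truncated SCP-1 phosphatase (76-261aa) / Reagent: Phospho 17-mer peptide substrate / Buffer or medium: Acidic Tris acetate buffer with magnesium and detergent / Signal: absorbance at 630 nm / Doses: one concentration, 20 µM, with 1.0% DMSO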
DNMT1 block – inhibitors of human DNMT1 | P26358 | DNMT1 molecular beacon, Hinp1I cleavage, fluorescence | inhibition (reported as % activation of signal), % at 10 µM | actives 0.83% (n = 360,000) | AID 588458; in the data active means inhibition above about 50%
Rpn11 inh – inhibitors of human proteasome Rpn11. O00487. human 26S proteasome, Ub4-pepOG fluorescence polarization; 20S core pre-blocked with epoxomicin. inhibition, % at 20 µM. actives 0.59% (n = 360,000);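 active means inhibition at 20 µM, scaled to each plate's controls, above about 33%, limit read from the data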
SUMO1-SIM PPI – SUMO1-SIM interaction modulation; P63165; SUMO1 binding to a labelled peptide, TR-FRET, 1 h; inhibition, % at 20 µM; actives 0.33% (n = 360,000); AID 602429; in the data active means inhibition above about 37%
Target sequence (P63165 whole entry, looked up): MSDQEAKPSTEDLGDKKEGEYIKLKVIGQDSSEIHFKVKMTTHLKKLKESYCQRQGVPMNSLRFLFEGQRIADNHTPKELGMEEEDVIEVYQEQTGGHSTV
Each line names hits and unclear results; the compound was inactive in the other large screens.

CCOC(=O)[C@]12CCCC=C1N(Cc1cccc3ccccc13)C(=O)[C@H](CC(=O)NCCCOC)C2	none (no result: STEP block, Scp1 inh, DNMT1 block, Rpn11 inh)
NS(=O)(=O)c1ccc(N=Nc2c[nH]c(=O)c(O)c2)cc1	Scp1 inh 70.2
CCN(Cc1ccccc1)C(=O)C1CCN(Cc2ccc(SC)cc2)CC1	SUMO1-SIM PPI 42
COc1cccc2c1cc1c(=O)n(CC(=O)NCc3ccccn3)nc(C)n12	none
CC(C)C(=O)NNS(=O)(=O)c1ccccc1	SUMO1-SIM PPI 44
O=c1cc(-c2ccc(O)cc2)oc2c(O)c(O)c(O)c(O)c12	Scp1 inh 69.0
O=C(CN1CCN(C(=O)C2CCCO2)CC1)Nc1ccc(Cl)cc1 (configuration not stated)	none
C=CCOc1ccccc1CN(C(=O)CCl)c1ccc2c(c1)OCO2	DNMT1 block 79
CCOC(=O)c1ccc(-n2cnc(-c3ccc([N+](=O)[O-])cc3)c2)cc1	none (no result: Scp1 inh)
C=CC(=O)Nc1cccc(Nc2nc(N[C@H]3CC[C@H](N(C)C)CC3)nc3c2ncn3C(C)C)c1	Rpn11 inh 68.0
Cc1ccc(S(=O)(=O)N2[C@@H](c3ccc(Br)cc3)C(C(=O)O)=CC[C@H]2c2ccc(Cl)c(Cl)c2)cc1	SUMO1-SIM PPI 40
Cc1nc(NC(=O)c2ccccc2)sc1-c1csc(NCc2ccco2)n1	Rpn11 inh 45.1
Cn1nnc(NC(=S)NC(=O)Cc2ccccc2)n1	none
Cc1ccc(C)c(NC(=O)CN(C)C(=O)c2cc(C3CC3)nn2-c2ccccc2)c1	none
Cc1oc(-c2cc(F)ccc2F)nc1CN1CCN(c2cnccn2)CC1	SUMO1-SIM PPI 43.8
Cc1nc(N)nc(N)c1-c1ccc(Cl)c(Cl)c1	LMPTP inh 56.7
CCOc1ccc(C(=O)CSCC(=O)O)cc1	none
Cc1ccccc1NC1=C/C(=N\S(=O)(=O)c2cccs2)c2ccccc2C1=O	DNMT1 block 69
C/C(N)=C(/C#N)C(=O)CSc1ncnc2ccccc12	none
COC(=O)[C@]1(Cc2ccccc2)N[C@H](CN(C)C(=O)c2ccc(F)cc2)[C@@H]2C(=O)N(C)C(=O)[C@@H]21	none
CCn1cc(C(=O)O)c(=O)c2cc(F)c(N3CCN(C(=S)NC(=O)c4cccc(F)c4)CC3)cc21	LMPTP inh 65.8
COc1cc(C(=O)OCC(=O)NC2CCCCCC2)ccc1OCC(C)C	none
O=C(N/N=C/c1ccc(OCc2ccccc2)cc1)c1ccncc1	none
COc1cc2c(oc(=O)c3cc(C)cc(OC)c32)c2c(C3OC(C)C(O)C(C)(O)C3O)ccc(O)c12 (configuration not stated)	DNMT1 block 63.3
Cn1c(=O)n(C)c2cc(N3CCOCC3)c(NC(=O)c3ccc(F)cc3)cc21	SUMO1-SIM PPI 49
O=C1c2ccccc2C(=O)c2c(O)c(O)cc(O)c21	LMPTP inh 66, Scp1 inh 76, DNMT1 block 79
CCOc1ccccc1N1CCN(C(=O)NCc2ccc(C)cc2)CC1	none
Cn1c(SCc2ccc(Cl)cc2)nnc1-c1ccc2nonc2c1	none
Cc1cccc(CC(=O)NCCN2CCOCC2)c1	none
Cc1ccc2ncccc2c1	none
O=C1CC(SC(=S)C2CCCC2=O)C(=O)N1 (configuration not stated)	DNMT1 block 68.8 (no result: Scp1 inh)
C[C@H](CO)N1C[C@H](C)[C@@H](CN(C)CC2CCCCC2)Oc2c(NC(=O)Cc3ccccc3)cccc2C1=O	none
O=C(CCS(=O)(=O)c1ccc(F)cc1)Nc1nc(-c2ccncc2)cs1	STEP block 57
O=C(Cc1nnc(NC(=O)c2ccccc2)s1)N/N=C\c1ccc(O)c(O)c1	DNMT1 block 59.2
CCn1cc(C(=O)O)c(=O)c2cc(F)c(N3CCN(S(=O)(=O)c4ccc(NC(=O)OC)cc4)CC3)cc21	none
CCC(=O)Nc1nonc1-c1nc2ccccc2n1Cc1ccc(Cl)c(Cl)c1	Scp1 inh 56 (no result: STEP block, LMPTP inh, DNMT1 block, Rpn11 inh, SUMO1-SIM PPI)
Nc1ccc2cc3[nH]c4cc(N)ccc4c3nc2c1	LMPTP inh 57.7, DNMT1 block 194.5
CCc1ccc(CNC(=O)Cc2ccc(NC(=O)C3=C(C)OCCS3)cc2)cc1	Scp1 inh 85
COc1ccc(S(=O)(=O)N2CCC(C(=O)Oc3ccc(C)cc3)CC2)cc1OC	none
CCCNC(=O)c1ccc2c(=O)c(O)c(-c3ccc(C)cc3)[nH]c2c1	none
Cc1cc(NC(=O)CSc2nnc(C(F)(F)F)n2C)no1	none
CCn1cc(C(=O)O)c(=O)c2cc(F)c(N3CCN(C(=S)Nc4ccccc4OC)CC3)cc21	none
C/C(CC(=O)NCc1ccco1)=N\NC(=O)C(c1ccccc1)c1ccccc1	SUMO1-SIM PPI 49.2
CCOC(=O)c1cnc(SSc2ncc(C(=O)OCC)c(N)n2)nc1N	LMPTP inh 78
Cc1ccc(NC(=O)C2CCN(C(=O)c3cccs3)CC2)c(C)c1	Scp1 inh 98.7
N#Cc1ccc(S(=O)(=O)N2CCN(C(=O)[C@@H]3CCCN3C(=O)c3cccs3)CC2)cc1	none
Cc1cc(C)c(S(=O)(=O)/N=C2/C=C(Sc3ncn[nH]3)C(=O)c3ccccc32)cc1C	SUMO1-SIM PPI 92.1
Cc1cc2[nH]c3c4ccccc4nc(C)c3c2cc1C	LMPTP inh 55
c1nc(SSc2ncnc3nc[nH]c23)c2[nH]cnc2n1	LMPTP inh 47.4
CCOC(=O)c1sc(N/N=C/c2cc(Br)c(O)c(OC)c2)nc1C	STEP block 84
CCCCN(C(=O)c1cccc2c(=O)c(C)c(-c3ccccc3)oc12)c1ccccc1	none
CC[n+]1c(/C=C(\C)Nc2ccccc2)sc2ccccc21	Scp1 inh 78.8
O=C1c2c(O)ccc(O)c2C(=O)c2c(NCCNCCO)ccc(NCCNCCO)c21	Rpn11 inh 43, SUMO1-SIM PPI 93
CCCCCCSc1ccc(-c2nc3cnccn3c2NCCCC)cc1	none
O=c1cc(CN2CCN(c3ccccc3)CC2)c2ccccc2o1	none (no result: Scp1 inh)
COc1cccc(CNc2nc(NC(C)C)nc3ccsc23)c1OC	none (no result: Scp1 inh)
COc1ccccc1/C=C/C(=O)OCC(=O)N1CCc2ccccc21	none
O=C(/C=C/c1cn(CC(O)CN2CCCCC2)c2ccccc12)c1cccs1 (configuration not stated)	none (not shown: Rpn11 inh)
CC1=C(C#N)c2nc(N)c(C#N)c(C)c2/C1=C\c1ccc(OCC(=O)O)c(Cl)c1	SUMO1-SIM PPI 37
O=C(NCCc1ccccn1)c1c(-c2ccsc2)sc2ccccc12	Scp1 inh 100

Assay outcomes from PubChem.
